One block for each molecule: values may come before it. Calls of active or inactive are those of the source. No cut-off for these calls is given here.
How the values were obtained:
[1] = molecular target: T1, Carbonic anhydrase 9 (Homo sapiens, UniProt Q16790); experiment: Inhibition of human carbonic anhydrase 9 incubated for 15 mins prior to testing by stopped flow CO2 hydrase assay
[2] = Antioxidant activity of compound assessed as reduction in ipoxanthine/xanthine oxidase-induced superoxide anion level after 30 mins by nitro blue tetrazolium-based spectrophotometric assay; type: functional
Method in brief: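 Cell-free test with superoxide generated by a hypoxanthine–xanthine oxidase system. Nitro blue tetrazolium […] read after 30 min without or with increasing compound concentrations (up to 1000 μM).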

[3] = tested on: Astrocyte; experiment: Antioxidant activity in Sprague-Dawley rat primary cortical astrocytes assessed as inhibition of OXA-induced superoxide radical anion at 100 uM after 4 hrs by cytochrome C assay relative to control; type: functional
Method in brief: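 Primary rat cortical astrocytes (5 × 10^5 cells/well) exposed to 100 μM oxaliplatin for 4 h, with or without co-incubated compound. Superoxide measured by cytochrome C assay. Absorbance in the presence of SOD subtracted as nonspecific. Mean ± SEM of three experiments versus untreated culture.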

[4] = tested on: Rattus norvegicus; experiment: Antihyperalgesic activity in OXA-induced neuropathic pain Sprague-Dawley rat model assessed as reduction in response to noxious mechanical stimulus at 30 mg/kg, po after 15 to 75 mins on day 21 post induction; type: functional, organism-based
Method in brief: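 Male Sprague-Dawley rats (200-250 g) given oxaliplatin 2.4 mg kg−1 ip daily in 0.5% glucose solution. On day 21, single po dose of test agent in 1% CMC vehicle. Paw-pressure test (noxious mechanical stimulus, weight tolerated) repeated over time after dosing. 12 rats per group from two experimental sets, mean ± SEM.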

[5] = tested on: HT-29; experiment: Cytotoxicity against human HT-29 cells assessed as mortality at 1 to 300 uM after 24 hrs by MTT assay relative to control; type: functional
Method in brief: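 Human colon cancer HT-29 cells incubated with increasing concentrations (1−300 μM) for 24 h; viability read by MTT test and expressed as % of viable cells relative to untreated control.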

[6] = tested on: HT-29; experiment: Synergistic antiproliferative activity against human HT-29 cells assessed as cell viability at 100 uM after 24 hrs in presence of 1 uM oxaliplatin by MTT assay relative to control; type: functional
Method in brief: (§1)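 HT-29 cells co-treated 24 h with compound at 100 μM plus oxaliplatin (1, 10, 30, 100 or 300 μM). Viability by MTT as % viable cells versus untreated control. Compared to control and to compound alone.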

[7] = tested on: HT-29; experiment: Synergistic antiproliferative activity against human HT-29 cells assessed as cell viability at 100 uM after 24 hrs in presence of 10 uM oxaliplatin by MTT assay relative to control; type: functional; method in brief: as §1
[8] = tested on: HT-29; experiment: Synergistic antiproliferative activity against human HT-29 cells assessed as cell viability at 100 uM after 24 hrs in presence of 30 uM oxaliplatin by MTT assay relative to control; type: functional; method in brief: as §1
[9] = tested on: HT-29; experiment: Synergistic antiproliferative activity against human HT-29 cells assessed as cell viability at 100 uM after 24 hrs in presence of 100 uM oxaliplatin by MTT assay relative to control; type: functional; settings: HT-29, 24 h, read-out: Activity; method in brief: as §1
[10] = tested on: HT-29; experiment: Synergistic antiproliferative activity against human HT-29 cells assessed as cell viability at 100 uM after 24 hrs in presence of 300 uM oxaliplatin by MTT assay relative to control; type: functional; method in brief: as §1
[11] = tested on: HT-29; experiment: Antiproliferative activity against human HT-29 cells assessed as cell viability at 100 uM after 24 hrs by MTT assay relative to control; type: functional; settings: HT-29, 24 h, read-out: Activity
Method in brief: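 HT-29 human colon cancer cells incubated 24 h with compound (range 1−300 μM). Viability by MTT, expressed as % viable cells relative to untreated control.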

[12] = molecular target: Transient receptor potential cation channel subfamily A member 1 (Homo sapiens) (UniProt O75762); experiment: Inhibition of oxaliplatin activated TRPA1 (unknown origin) expressed in CHO cells assessed as reduction in channel evoked current at 30 uM by Patch-clamp method; type: cell-based
Method in brief: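 CHO cells transiently transfected with wild-type TRPA1, EGFP as transfection marker. Whole-cell patch clamp 48−72 h after transfection. Voltage ramps read at +50 and −50 mV. Currents evoked by 50 μM oxaliplatin, then compound applied. n = 5 cells, unpaired Student's t test.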

[13] = molecular target: Carbonic anhydrase 12 (Homo sapiens, UniProt O43570); experiment: Inhibition of human carbonic anhydrase 12 incubated for 15 mins prior to testing by stopped flow CO2 hydrase assay
[14] = molecular target: Macrophage metalloelastase (Homo sapiens, UniProt P39900); experiment: Binding affinity to human 15N-labeled MMP-12 catalytic domain (G106 to G263 residues) expressed in Escherichia coli BL21 Gold by 1H […] NMR method
Method in brief: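 2D 1H−15N HSQC spectra of the MMP-12 catalytic domain titrated with ligand (up to 3.3 mM). Kd derived by fitting chemical shift variations of residues.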

[15] = molecular target: T1, Carbonic anhydrase 9; settings: 100 uM
[16] = molecular target: T1, Carbonic anhydrase 9; settings: 100 uM; remark: listed apart in the source
[17] = molecular target: T1, Carbonic anhydrase 9; settings: 100 uM; remark: listed apart in the source
[18] = molecular target: T1, Carbonic anhydrase 9; settings: 100 uM; remark: listed apart in the source
[19] = molecular target: T1, Carbonic anhydrase 9; settings: 100 uM; remark: listed apart in the source
[20] = molecular target: T1, Carbonic anhydrase 9; settings: 100 uM; remark: listed apart in the source
[21] = molecular target: T1, Carbonic anhydrase 9; settings: 100 uM; remark: listed apart in the source

Carbonic anhydrase 12, sequence (O43570 whole entry, the tested form may be a part): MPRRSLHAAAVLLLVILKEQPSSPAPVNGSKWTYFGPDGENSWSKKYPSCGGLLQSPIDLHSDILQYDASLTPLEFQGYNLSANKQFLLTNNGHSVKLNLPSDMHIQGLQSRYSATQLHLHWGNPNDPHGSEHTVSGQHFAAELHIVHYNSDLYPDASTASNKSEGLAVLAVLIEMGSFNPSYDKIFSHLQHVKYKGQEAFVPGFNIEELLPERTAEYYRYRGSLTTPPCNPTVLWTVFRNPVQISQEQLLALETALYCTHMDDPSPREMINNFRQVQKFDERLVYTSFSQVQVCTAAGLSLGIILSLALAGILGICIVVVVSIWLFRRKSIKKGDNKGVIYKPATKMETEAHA
Macrophage metalloelastase, sequence (P39900 whole entry, the tested form may be a part): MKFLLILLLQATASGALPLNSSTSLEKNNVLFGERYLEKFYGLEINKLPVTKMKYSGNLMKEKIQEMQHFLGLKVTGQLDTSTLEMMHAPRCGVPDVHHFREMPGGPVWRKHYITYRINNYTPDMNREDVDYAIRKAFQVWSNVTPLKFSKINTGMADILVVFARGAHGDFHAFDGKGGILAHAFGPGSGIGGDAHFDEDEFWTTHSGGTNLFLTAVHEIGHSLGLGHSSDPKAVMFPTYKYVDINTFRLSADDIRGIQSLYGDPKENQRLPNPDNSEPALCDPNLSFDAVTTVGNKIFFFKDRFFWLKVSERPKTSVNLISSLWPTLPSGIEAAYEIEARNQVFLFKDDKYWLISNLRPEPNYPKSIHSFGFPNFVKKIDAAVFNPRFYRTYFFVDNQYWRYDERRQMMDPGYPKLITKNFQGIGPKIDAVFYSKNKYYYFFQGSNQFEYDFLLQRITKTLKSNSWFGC
Transient receptor potential cation channel subfamily A member 1 (Homo sapiens), sequence (O75762 whole entry): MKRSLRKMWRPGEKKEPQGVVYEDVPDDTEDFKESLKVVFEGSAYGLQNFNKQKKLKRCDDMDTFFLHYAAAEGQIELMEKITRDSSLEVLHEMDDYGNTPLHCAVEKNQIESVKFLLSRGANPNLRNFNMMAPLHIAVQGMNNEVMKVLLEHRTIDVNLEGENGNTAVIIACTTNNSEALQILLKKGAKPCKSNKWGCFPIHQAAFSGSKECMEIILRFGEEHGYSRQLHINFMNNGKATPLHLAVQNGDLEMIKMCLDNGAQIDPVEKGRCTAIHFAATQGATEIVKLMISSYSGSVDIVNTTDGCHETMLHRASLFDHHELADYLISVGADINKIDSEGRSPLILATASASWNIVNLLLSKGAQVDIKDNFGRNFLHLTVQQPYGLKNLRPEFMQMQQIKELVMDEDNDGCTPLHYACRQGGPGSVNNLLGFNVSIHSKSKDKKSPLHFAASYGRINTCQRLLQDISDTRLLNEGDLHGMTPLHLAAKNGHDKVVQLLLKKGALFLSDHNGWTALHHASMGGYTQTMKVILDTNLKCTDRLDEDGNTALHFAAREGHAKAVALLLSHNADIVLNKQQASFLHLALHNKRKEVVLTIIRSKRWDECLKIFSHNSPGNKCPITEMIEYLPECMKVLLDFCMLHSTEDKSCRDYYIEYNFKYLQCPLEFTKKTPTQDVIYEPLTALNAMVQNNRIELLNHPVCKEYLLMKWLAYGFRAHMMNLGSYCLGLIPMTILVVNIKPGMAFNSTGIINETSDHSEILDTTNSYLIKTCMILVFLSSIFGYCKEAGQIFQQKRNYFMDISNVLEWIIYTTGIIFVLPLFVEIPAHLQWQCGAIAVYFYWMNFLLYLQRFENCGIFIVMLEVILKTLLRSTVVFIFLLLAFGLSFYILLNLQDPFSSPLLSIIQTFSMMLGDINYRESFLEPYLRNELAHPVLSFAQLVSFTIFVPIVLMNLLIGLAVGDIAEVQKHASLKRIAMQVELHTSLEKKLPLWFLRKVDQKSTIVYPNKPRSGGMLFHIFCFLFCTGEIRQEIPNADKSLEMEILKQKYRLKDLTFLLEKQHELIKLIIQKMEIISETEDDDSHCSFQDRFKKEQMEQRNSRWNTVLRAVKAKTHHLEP

SMILES: O=C(CCCCC1CCSS1)NCCCS(=O)(=O)[O-].[Na+] (centres undefined)
- Ki [1]: 0.654 µM
- Activity [2]: Dose-dependent effect
- inhibition at 100 µM [3]: 75%
- Activity [4]: Active
- mortality [5]: 20%
- Activity [6]: 74.6%
- Activity [7]: 78.6%
- Activity [8]: 71.4%
- viability at 100 µM [9]: 67.4%
- Activity [10]: 48.1%
- viability at 100 µM [11]: 81.3%
- inhibition [12]: Active
- Ki [13]: 0.727 µM
- Kd [14]: 875 µM
- inhibition [15]: Active
- inhibition [16]: Active
- inhibition [17]: Active
- inhibition [18]: Active
- inhibition [19]: Active
- inhibition [20]: Active
- inhibition [21]: Active

SMILES: O=C(CCCCC1CCSS1)NCCCCS(=O)(=O)O (centres undefined)
- Activity [2]: Dose-dependent effect
- inhibition at 100 µM [3]: 75%
- Activity [4]: Active

- Ki [1]: 6.83 µM
- Ki [13]: 4.51 µM
SMILES: O=S(=O)(O)/C=C/c1cc(Br)ccc1O

SMILES: O=C(CCCCC1CCSS1)NCCS(=O)(=O)O (centres undefined)
- Activity [2]: Dose-dependent effect
- inhibition at 100 µM [3]: 75%
- Activity [4]: Active

— ChEMBL document CHEMBL4024753, “Lipoyl-Homotaurine Derivative (ADM_12) Reverts Oxaliplatin-Induced Neuropathy and Reduces Cancer Cells Malignancy by Inhibiting Carbonic Anhydrase IX (CAIX)” (J Med Chem, 2017)
